# ChEMBL document CHEMBL4321814, “Design of Gallinamide A Analogs as Potent Inhibitors of the Cysteine Proteases Human Cathepsin L and Trypanosoma cruzi Cruzain” (J Med Chem, 2019)
# pIC50: −log10 of the molar value. Activity calls are given as the source filed them. The calls are words filed in the database; no cut-off is given here.
# How the values were obtained:
# Trypanosoma cruzi = assay type: functional; details: C2C12, 72 h, read-out: LD50 (the source's name)
# Cruzipain = Cruzipain (Trypanosoma cruzi, UniProt P25779); assay: Inhibition of recombinant Trypanosoma cruzi Cruzain expressed in Pichia pastoris using Z-Phe-Arg-AMC substrate incubated for 30 mins by fluorescence based assay
# [1] = Cytotoxicity in mouse C2C12 cells assessed as reduction in cell viability incubated for 3 days; assay type: cell-based; details: read-out: LD50
# [2] = target: Procathepsin L (Homo sapiens) (UniProt P07711); assay: Inhibition of human cathepsin L assessed as Kinact /Ki ratio using fluorogenic substrate cbz-FR-AMC monitored for 90 to 120 mins by spectrophotometry
# Procedure, shortened: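 Continuous kinetic assay with 0.5 ng/mL final cathepsin L and 10 μM Z-FR-AMC, with DMSO below 6%. Inhibitors were a 3-fold, 11-point series from […] to 1.0 μM. Substrate and inhibitor were combined and enzyme was added to start the reaction. AMC release was read for 2 h and converted via an AMC standard curve. Progress curves were fitted to a six-parameter covalent inhibition model (k_inact, association/dissociation constants).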
# [3] = target: Procathepsin L (Homo sapiens) (UniProt P07711); assay: Irreversible inhibition of human cathepsin L assessed as residual enzyme activity using fluorogenic substrate cbz-FR-AMC incubated for 30 mins followed by 100 fold dilution and measured after 1 hrs by spectrophotometry
# [4] = target: Procathepsin L (Homo sapiens) (UniProt P07711); assay: Irreversible inhibition of human cathepsin L assessed as residual enzyme activity using fluorogenic substrate cbz-FR-AMC incubated for 30 mins followed by 100 fold dilution and measured after 2 hrs by spectrophotometry
# [5] = target: Procathepsin L (Homo sapiens) (UniProt P07711); assay: Reversible inhibition of human cathepsin L assessed as residual enzyme activity using fluorogenic substrate cbz-FR-AMC incubated for 30 mins followed by 100 fold dilution and measured after 1 hrs by spectrophotometry
# [6] = target: Procathepsin L (Homo sapiens) (UniProt P07711); assay: Irreversible inhibition of human cathepsin L assessed as reduction in enzyme activity using fluorogenic substrate cbz-FR-AMC incubated for 30 mins followed by 100 fold dilution and measured after 2 hrs by spectrophotometry
# Procedure, shortened: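 Preincubation-dilution: cathepsin L at 100-fold final assay concentration incubated 30 min with inhibitor at 10-fold its IC₅₀. Then diluted 100-fold into assay buffer with 10 μM Z-FR-AMC, giving standard enzyme level and 0.1× IC₅₀ inhibitor. AMC fluorescence read continuously in kinetic mode for 2 h and activity compared with vehicle control.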
# Sequence of Procathepsin L (Homo sapiens) (P07711 114-333 limits assumed): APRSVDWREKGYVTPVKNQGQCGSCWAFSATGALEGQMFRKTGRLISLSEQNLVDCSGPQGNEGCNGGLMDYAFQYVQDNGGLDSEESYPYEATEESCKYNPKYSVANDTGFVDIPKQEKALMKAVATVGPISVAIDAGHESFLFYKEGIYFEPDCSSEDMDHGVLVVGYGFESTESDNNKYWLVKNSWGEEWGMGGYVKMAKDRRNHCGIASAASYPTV
# Sequence of Cruzipain (P25779 whole entry): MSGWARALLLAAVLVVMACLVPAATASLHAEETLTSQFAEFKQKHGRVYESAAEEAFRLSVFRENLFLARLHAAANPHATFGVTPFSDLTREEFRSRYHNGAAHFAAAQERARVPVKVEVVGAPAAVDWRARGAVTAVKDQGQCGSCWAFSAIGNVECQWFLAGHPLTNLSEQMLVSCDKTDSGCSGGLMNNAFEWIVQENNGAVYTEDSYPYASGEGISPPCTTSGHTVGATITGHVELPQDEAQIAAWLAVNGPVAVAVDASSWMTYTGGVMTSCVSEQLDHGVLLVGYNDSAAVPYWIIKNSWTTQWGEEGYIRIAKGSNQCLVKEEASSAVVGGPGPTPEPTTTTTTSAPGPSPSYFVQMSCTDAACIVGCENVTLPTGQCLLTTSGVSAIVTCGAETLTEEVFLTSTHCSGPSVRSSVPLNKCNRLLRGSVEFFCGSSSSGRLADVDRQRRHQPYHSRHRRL
compound,measurement,setting,value
COC1=CC(=O)N(C(=O)/C=C/[C@H](Cc2ccccc2)NC(=O)[C@H](CC(C)C)NC(=O)[C@H](CC(C)C)OC(=O)[C@H](Cc2ccccc2)N(C)C)[C@H]1Cc1ccccc1,LC50,Trypanosoma cruzi,> 10000 nM
same,pIC50,Cruzipain,8.87
same,CC50 at 72 h,[1],> 10000 nM
same,Ratio,[2],1060 ×10³ /M/s
COC1=CC(=O)N(C(=O)/C=C/[C@H](Cc2ccccc2)NC(=O)[C@H](CC(C)C)NC(=O)[C@H](CC(C)C)OC(=O)[C@H](Cc2ccccc2)N(C)C)[C@H]1C,LC50,Trypanosoma cruzi,60.3 nM
same,pIC50,Cruzipain,8.92
same,CC50 at 72 h,[1],> 10000 nM
same,Ratio,[2],819 ×10³ /M/s
CC[C@H](C)[C@@H](C(=O)O[C@@H](CC(C)C)C(=O)N[C@@H](CC(C)C)C(=O)N[C@H](/C=C/C(=O)N1C(=O)C=C(OC)[C@@H]1C)Cc1ccccc1)N(C)C,LC50,Trypanosoma cruzi,35.8 nM
same,pIC50,Cruzipain,9.08
same,CC50 at 72 h,[1],> 10000 nM
COC1=CC(=O)N(C(=O)/C=C/[C@H](Cc2ccccc2)NC(=O)[C@H](CC(C)C)NC(=O)[C@H](CC(C)C)OC(=O)[C@H](C(C)C)N(C)C)[C@H]1CC(C)C,LC50,Trypanosoma cruzi,16.4 nM
same,pIC50,Cruzipain,9.60
same,CC50 at 72 h,[1],> 10000 nM
same,Ratio,[2],1780 ×10³ /M/s
O=C(Cn1ccnc1[N+](=O)[O-])NCc1ccccc1 [BENZNIDAZOLE],LC50,Trypanosoma cruzi,1500 nM
CC[C@H](C)[C@@H](C(=O)O[C@@H](CC(C)C)C(=O)N[C@@H](CC(C)C)C(=O)N[C@H](/C=C/C(=O)N1C(=O)C=C(OC)[C@H]1Cc1ccccc1)Cc1ccccc1)N(C)C,LC50,Trypanosoma cruzi,33.3 nM
same,pIC50,Cruzipain,8.97
same,CC50 at 72 h,[1],> 10000 nM
same,Ratio,[2],1030 ×10³ /M/s
CC[C@H](C)[C@@H](C(=O)O[C@@H](CC(C)C)C(=O)N[C@@H](CC(C)C)C(=O)N[C@@H](C)/C=C/C(=O)N1C(=O)C=C(OC)[C@@H]1C)N(C)C [GALLINAMIDE A],LC50,Trypanosoma cruzi,14.7 nM
same,pIC50,Cruzipain,9.59
same,inhibition,[3],Active
same,CC50 at 72 h,[1],> 10000 nM
same,Ratio,[2],901 ×10³ /M/s
same,Activity,[4],5%
COC1=CC(=O)N(C(=O)/C=C/[C@H](Cc2ccccc2)NC(=O)[C@H](CC(C)C)NC(=O)[C@H](CC(C)C)OC(=O)[C@H](Cc2ccccc2)N(C)C)[C@@H]1Cc1ccccc1,LC50,Trypanosoma cruzi,> 10000 nM
same,pIC50,Cruzipain,8.43
same,CC50 at 72 h,[1],> 10000 nM
same,Ratio,[2],1390 ×10³ /M/s
CC[C@H](C)[C@@H](C(=O)O[C@@H](CC(C)C)C(=O)N[C@@H](CC(C)C)C(=O)N[C@@H](C)/C=C/C(=O)N1C(=O)C=C(OC)[C@@H]1Cc1ccccc1)N(C)C,LC50,Trypanosoma cruzi,19.1 nM
same,pIC50,Cruzipain,9.12
same,CC50 at 72 h,[1],> 10000 nM
CC[C@H](C)[C@@H](C(=O)O[C@@H](CC(C)C)C(=O)N[C@@H](CC(C)C)C(=O)N[C@H](/C=C/C(=O)N1C(=O)C=C(OC)[C@@H]1CC(C)C)Cc1ccccc1)N(C)C,LC50,Trypanosoma cruzi,61.8 nM
same,pIC50,Cruzipain,8.97
same,CC50 at 72 h,[1],> 10000 nM
CC[C@H](C)[C@@H](C(=O)O[C@@H](CC(C)C)C(=O)N[C@@H](CC(C)C)C(=O)N[C@@H](/C=C/C(=O)N1C(=O)C=C(OC)[C@H]1Cc1ccccc1)Cc1ccccc1)N(C)C,LC50,Trypanosoma cruzi,537 nM
same,pIC50,Cruzipain,7.43
same,CC50 at 72 h,[1],> 10000 nM
same,Ratio,[2],23.9 ×10³ /M/s
C#CCCCCOC1=CC(=O)N(C(=O)/C=C/[C@H](C)NC(=O)[C@H](CC(C)C)NC(=O)[C@H](CC(C)C)OC(=O)[C@H]([C@@H](C)CC)N(C)C)[C@@H]1C,LC50,Trypanosoma cruzi,17 nM
same,pIC50,Cruzipain,9.33
same,CC50 at 72 h,[1],> 10000 nM
CC[C@H](C)[C@@H](C(=O)O[C@@H](CC(C)C)C(=O)N[C@@H](CC(C)C)C(=O)N[C@@H](C)CCC(=O)N1C(=O)C=C(OC)[C@@H]1C)N(C)C,Activity,[5],75%
CC[C@H](C)[C@@H](C(=O)O[C@@H](CC(C)C)C(=O)N[C@@H](CC(C)C)C(=O)N[C@@H](C)/C=C/C(=O)N1C(=O)C=C(OC)[C@@H]1CC(C)C)N(C)C,LC50,Trypanosoma cruzi,5.1 nM
same,pIC50,Cruzipain,9.31
same,CC50 at 72 h,[1],> 10000 nM
same,Ratio,[2],2510 ×10³ /M/s
COC1=CC(=O)N(C(=O)/C=C/[C@H](C)NC(=O)[C@H](CC(C)C)NC(=O)[C@H](CC(C)C)OC(=O)[C@H](C(C)C)N(C)C)[C@H]1C,LC50,Trypanosoma cruzi,12.9 nM
same,pIC50,Cruzipain,8.54
same,CC50 at 72 h,[1],> 10000 nM
same,Ratio,[2],487 ×10³ /M/s
COC1=CC(=O)N(C(=O)/C=C/[C@H](C)NC(=O)[C@H](CC(C)C)NC(=O)[C@H](CC(C)C)OC(=O)[C@H](Cc2ccccc2)N(C)C)[C@H]1Cc1ccccc1,LC50,Trypanosoma cruzi,18.6 nM
same,pIC50,Cruzipain,9.14
same,CC50 at 72 h,[1],> 10000 nM
same,Ratio,[2],3480 ×10³ /M/s
CC[C@H](C)[C@@H](C(=O)O[C@@H](CC(C)C)C(=O)N[C@@H](CC(C)C)C(=O)N[C@H](/C=C/C(=O)N1C(=O)C=C(OC)[C@@H]1Cc1ccccc1)Cc1ccccc1)N(C)C,LC50,Trypanosoma cruzi,33.8 nM
same,pIC50,Cruzipain,8.94
same,CC50 at 72 h,[1],> 10000 nM
same,Ratio,[2],719 ×10³ /M/s
CC[C@H](C)[C@@H](C(=O)O[C@@H](CC(C)C)C(=O)N[C@@H](CC(C)C)C(=O)N[C@@H](/C=C/C(=O)N1C(=O)C=C(OC)[C@@H]1Cc1ccccc1)Cc1ccccc1)N(C)C,LC50,Trypanosoma cruzi,1080 nM
same,pIC50,Cruzipain,7.09
same,CC50 at 72 h,[1],> 10000 nM
same,Ratio,[2],6.9 ×10³ /M/s
CC(C)CCNC(=O)[C@H](CC(C)C)NC(=O)[C@H]1O[C@@H]1C(=O)O,inhibition,[6],Active
